Biological target: T1, Protein farnesyltransferase (Homo sapiens, UniProt P49354+P49356)
Experiment: Inhibitory activity against farnesyltransferase (FPT) (20 ug/mL)
Assay type: protein-complex assay
In short: (§1)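 Primary scintillation proximity assay (SPA) following the kit protocol, with a biotinylated substrate peptide bearing the K-Ras carboxy-terminal sequence.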

SMILES	inhibition [%]
OC1c2ccc(Cl)cc2SC1Cn1ccnc1 (stereo not given)	58
FC(F)(F)c1ccc2c(c1)S[C@H](Cn1ccnc1)[C@@H]2OCc1ccsc1Cl	75
OCc1nccn1C[C@H]1Sc2cc(Cl)ccc2[C@H]1OCc1ccsc1Cl	30
O[C@@H]1c2ccc(C(F)(F)F)cc2S[C@@H]1Cn1ccnc1	42
Clc1ccc2c(c1)S[C@H](CN1CCOCC1)[C@@H]2OCc1ccsc1Cl	2
O[C@@H]1c2ccc(F)cc2S[C@@H]1Cn1ccnc1	38
O=S1(=O)c2cc(Cl)ccc2C(OCc2ccc(Cl)cc2Cl)C1Cn1ccnc1 (stereo not given)	60
O[C@@H]1c2cc(Br)ccc2S[C@@H]1Cn1ccnc1	44

Other lines, results leading:

inhibition [%]	SMILES
94	Clc1sccc1CO[C@@H]1c2ccccc2S[C@@H]1Cn1ccnc1
83	Clc1ccc(COC2c3c(Cl)cc(Cl)cc3SC2Cn2ccnc2)cc1 (stereo not given)
88	Clc1ccc2c(c1)S[C@H](Cn1ccnc1)[C@@H]2OCc1ccc(Cl)s1
94	Fc1ccc2c(c1)[C@@H](OCc1c(F)cccc1Cl)[C@@H](Cn1ccnc1)S2

Biological target: Geranylgeranyl transferase type I (Homo sapiens, UniProt P49354+P53609)
Experiment: Inhibitory activity against Geranylgeranyl transferase type I
Assay type: protein-complex assay

IC50 [µM]	SMILES
46.8	Clc1sccc1CO[C@@H]1c2ccccc2S[C@@H]1Cn1ccnc1
18.8	Clc1ccc(COC2c3c(Cl)cc(Cl)cc3SC2Cn2ccnc2)cc1 (stereo not given)
5	Clc1ccc2c(c1)S[C@H](Cn1ccnc1)[C@@H]2OCc1ccc(Cl)s1
3.3	Clc1ccc2c(c1)S[C@H](Cn1ccnc1)[C@@H]2OCc1cccnc1Cl

Biological target: Protein farnesyl/geranylgeranyl transferase (Homo sapiens) (UniProt P49354+P49356+P53609)
Experiment: Selectivity was expressed as the ratio of the Geranylgeranyl transferase type I to FPT inhibitory activities (IC50)
Assay type: protein-complex assay

Selectivity ratio	SMILES
42.5	Clc1sccc1CO[C@@H]1c2ccccc2S[C@@H]1Cn1ccnc1
13.4	Clc1ccc(COC2c3c(Cl)cc(Cl)cc3SC2Cn2ccnc2)cc1 (stereo not given)
2.5	Clc1ccc2c(c1)S[C@H](Cn1ccnc1)[C@@H]2OCc1ccc(Cl)s1
2.5	Clc1ccc2c(c1)S[C@H](Cn1ccnc1)[C@@H]2OCc1cccnc1Cl

Biological target: T1, Protein farnesyltransferase
Experiment: Inhibition of farnesyltransferase (FTP) at 20 ug/mL
Assay type: protein-complex assay
In short: as §1

inhibition [%]	SMILES
95	Clc1ccc2c(c1)S[C@H](Cn1ccnc1)[C@@H]2OCc1cccnc1Cl

Biological target: T1, Protein farnesyltransferase
Experiment: Inhibitory activity against recombinant human farnesyltransferase
Assay type: protein-complex assay

SMILES	IC50 [µM]
O=C(Cc1ccccc1)N1CCN(C2c3ccc(Cl)cc3CCc3cccnc32)CC1 (stereo not given)	2.7
OC1c2cc(Cl)ccc2SC1Cn1ccnc1 (stereo not given)	> 75
NC1CCC(C(=O)N2CCC(=C3c4ccc(Cl)cc4CCc4cccnc43)CC2)CC1 (stereo not given)	5
[O-][n+]1ccc(CN2CCC(=C3c4ccccc4CCc4cccnc43)CC2)cc1	1830
O=C(Nc1cccnc1)N1CCN(C2c3ccc(Cl)cc3CCc3cccnc32)CC1 (stereo not given)	1.3
O=C(Nc1ccncc1)C1CCN(C2c3ccc(Cl)cc3CCc3cccnc32)CC1 (stereo not given)	9.2
CN1CCC(C2c3ccccc3CCc3cccnc32)CC1 (stereo not given)	724
O=C(O)c1ccc(C(=O)N2CCC(=C3c4ccc(Cl)cc4CCc4cccnc43)CC2)cc1	5.3
FC(F)(F)c1ccc2c(c1)S[C@H](Cn1ccnc1)[C@@H]2OCc1ccsc1Cl	10.7
O=C(Cc1cccnc1)N1CCN(C(c2ccc(Cl)cc2)c2ccccn2)CC1 (stereo not given)	38.3
O[C@H]1c2cc3c(cc2S[C@H]1Cn1ccnc1)CCCC3	> 70
CC(C)(C)CC(=O)N1CCC(=C2c3ccc(Cl)cc3CCc3cccnc32)CC1	9.8
O=S1(=O)c2cc(Cl)ccc2C(OCc2ccc(Cl)cc2Cl)C1Cn1ccnc1 (stereo not given)	45.9

Next, values leading:

IC50 [µM]	SMILES
1.8	C=C1CC2C3C=C(Cl)C4=CC(=O)C(Br)CC4(C)C3CCC2(C)[C@@]1(O)C(C)=O (stereo not given in full)
2	O=C(Cc1ccccn1)N1CCC(=C2c3ccc(Cl)cc3CCc3cccnc32)CC1
1.14	O=C(Cc1ccncc1)N1CCC(=C2c3ccccc3CCc3ccccc32)CC1
0.6	O=C(Cc1cccnc1)N1CCC(=C2c3ccc(Cl)cc3CCc3cccnc32)CC1
0.7	COC(=O)[C@@H](Cc1ccccc1)NC(=O)[C@@H](Cc1c[nH]c2ccccc12)NC(=O)[C@H](Cc1ccccc1)CP(=O)(O)O
2.3	O=C(Cc1ccncc1)N1CCC(=C2c3ccccc3CSc3ccccc32)CC1
1	CC(C)C(CP(=O)(O)C(Cc1ccccc1)NC(=O)OCc1ccccc1)C(=O)N[C@H](Cc1c[nH]c2ccccc12)C(=O)N[C@H](C)C(=O)O (stereo not given in full)
0.87	O=C(Nc1ccncc1)N1CCC(=C2c3ccc(Cl)cc3CCc3cccnc32)CC1
0.8	O=C(Cc1ccccc1)N1CCC(=C2c3ccc(Cl)cc3CCc3cccnc32)CC1
1.1	Clc1sccc1CO[C@@H]1c2ccccc2S[C@@H]1Cn1ccnc1
2.1	O=C(Cc1ccncc1)N1CCC(=C2c3ccc(Cl)cc3CCc3ccc[n+]([O-])c32)CC1
1.4	Clc1ccc(COC2c3c(Cl)cc(Cl)cc3SC2Cn2ccnc2)cc1 (stereo not given)
0.95	O=C(Nc1ccccn1)N1CCN(C2c3ccc(Cl)cc3CCc3cccnc32)CC1 (stereo not given)
2	Clc1ccc2c(c1)S[C@H](Cn1ccnc1)[C@@H]2OCc1ccc(Cl)s1
1.3	Clc1ccc2c(c1)S[C@H](Cn1ccnc1)[C@@H]2OCc1cccnc1Cl
2.3	Fc1ccc2c(c1)[C@@H](OCc1c(F)cccc1Cl)[C@@H](Cn1ccnc1)S2

From ChEMBL document CHEMBL1130261, “Identification of novel farnesyl protein transferase inhibitors using three-dimensional database searching methods” (J Med Chem, 1997)
